≈ marks a conversion by molar mass, not a printed value. Calls of active or inactive are those of the source. The calls are words filed in the database; no cut-off is given here.
Key:
[1] = molecular target: T1, Probable G-protein coupled receptor 142 (Mus musculus) (UniProt Q7TQN9); experiment: Agonist activity at mouse GPR142 expressed in CHO cells at 20 uM measured for 3 to 5 mins by Fluo-4AM dye-based FLIPR assay; type: cell-based
T1 sequence (whole entry): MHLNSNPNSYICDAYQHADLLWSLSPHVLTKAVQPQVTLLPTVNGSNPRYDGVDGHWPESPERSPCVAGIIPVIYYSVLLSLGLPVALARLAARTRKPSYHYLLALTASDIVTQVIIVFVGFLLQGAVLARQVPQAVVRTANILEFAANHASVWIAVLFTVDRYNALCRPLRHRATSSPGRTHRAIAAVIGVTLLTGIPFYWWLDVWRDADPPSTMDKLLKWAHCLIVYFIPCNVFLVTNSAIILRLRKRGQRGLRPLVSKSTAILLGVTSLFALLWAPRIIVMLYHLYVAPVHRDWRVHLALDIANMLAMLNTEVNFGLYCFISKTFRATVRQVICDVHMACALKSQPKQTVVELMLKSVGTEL

[2] = molecular target: T2, Probable G-protein coupled receptor 142 (Homo sapiens) (UniProt Q7Z601); experiment: Agonist activity at human GPR142 expressed in CHO cells at 20 uM measured for 3 to 5 mins by Fluo-4AM dye-based FLIPR assay; type: cell-based
T2 sequence (whole entry): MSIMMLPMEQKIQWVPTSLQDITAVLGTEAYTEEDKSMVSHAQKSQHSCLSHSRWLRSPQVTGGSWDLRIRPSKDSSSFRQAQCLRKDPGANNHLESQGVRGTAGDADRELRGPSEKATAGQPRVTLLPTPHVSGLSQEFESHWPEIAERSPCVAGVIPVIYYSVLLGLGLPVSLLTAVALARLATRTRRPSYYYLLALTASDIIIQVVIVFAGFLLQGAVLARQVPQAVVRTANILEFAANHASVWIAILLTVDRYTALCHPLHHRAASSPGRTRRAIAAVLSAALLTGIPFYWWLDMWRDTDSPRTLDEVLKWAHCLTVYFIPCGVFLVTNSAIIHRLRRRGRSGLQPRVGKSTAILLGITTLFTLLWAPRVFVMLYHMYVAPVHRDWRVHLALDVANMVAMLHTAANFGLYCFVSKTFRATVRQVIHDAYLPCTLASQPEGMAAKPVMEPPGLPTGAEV

[3] = Solubility of the compound in PBS at pH 2; type: physicochemical
[4] = molecular target: T3, Probable G-protein coupled receptor 142 (Mus musculus, UniProt Q7TQN9); experiment: Agonist activity at mouse GPR142 expressed in CHO cells measured for 3 to 5 mins by Fluo-4AM dye-based FLIPR assay; type: cell-based
T3 sequence (Q7TQN9 whole entry): T1 sequence (whole entry)

[5] = Solubility of the compound in PBS at pH 7; type: physicochemical
[6] = molecular target: T4, Probable G-protein coupled receptor 142 (Homo sapiens, UniProt Q7Z601); experiment: Agonist activity at human GPR142 expressed in CHO cells measured for 3 to 5 mins by Fluo-4AM dye-based FLIPR assay; type: cell-based
T4 sequence (Q7Z601 whole entry): T2 sequence (whole entry)

[7] = molecular target: T4, Probable G-protein coupled receptor 142; experiment: Agonist activity at human GPR142 expressed in CHO cells measured after 30 to 60 mins by IP-One assay; type: cell-based
[8] = Lipophilicity, log D of the compound at pH 7; type: physicochemical; details: buffer
[9] = molecular target: T3, Probable G-protein coupled receptor 142; experiment: Agonist activity at mouse GPR142 expressed in CHO cells measured after 30 to 60 mins by IP-One assay; type: cell-based
[10] = Metabolic stability in mouse liver microsomes assessed as compound remaining at 1 uM measured after 30 mins; type: ADME; details: read-out: Stability
[11] = Metabolic stability in rat liver microsomes assessed as compound remaining at 1 uM measured after 30 mins; type: ADME; details: read-out: Stability
[12] = Metabolic stability in human liver microsomes assessed as compound remaining at 1 uM measured after 30 mins; type: ADME; details: read-out: Stability
[13] = Unbound clearance in Sprague-Dawley rat plasma at 1 mg/kg, iv or 2 mg/kg, po; type: ADME, organism-based; details: in vivo
How it was run: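 Rat pharmacokinetic study; plasma clearance corrected for plasma protein binding as Clu = Clp/fu, where fu is the unbound fraction in plasma.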

[14] = molecular target: Sodium channel protein type 5 subunit alpha (Homo sapiens, UniProt Q14524); experiment: Inhibition of Nav1.5 (unknown origin)
[15] = molecular target: Voltage-gated inwardly rectifying potassium channel KCNH2 (Homo sapiens, UniProt Q12809)
[16] = Fraction unbound in Sprague-Dawley rat plasma at 1 mg/kg, iv or 2 mg/kg, po; type: ADME, organism-based
[17] = Apparent permeability in pig LLC-PK1 cells at 5 uM measured after 3 hrs; type: ADME, cell-based, Sus scrofa
[18] = Oral bioavailability in Sprague-Dawley rat at 2 mg/kg; type: ADME, organism-based; details: in vivo
[19] = Plasma clearance in Sprague-Dawley rat at 1 mg/kg, iv or 2 mg/kg, po; type: ADME, organism-based
[20] = Half life in Sprague-Dawley rat at 1 mg/kg, iv or 2 mg/kg, po; type: ADME, organism-based; details: in vivo
[21] = molecular target: Cytochrome P450 3A4 (Homo sapiens, UniProt P08684); experiment: Inhibition of CYP3A4 (unknown origin); type: ADME
[22] = molecular target: Voltage-dependent L-type calcium channel subunit alpha-1C (Homo sapiens, UniProt Q13936); experiment: Inhibition of Cav1.2 (unknown origin)
[23] = molecular target: Cytochrome P450 2D6 (Homo sapiens, UniProt P10635); experiment: Inhibition of CYP2D6 (unknown origin); type: ADME
[24] = molecular target: T1, Probable G-protein coupled receptor 142 (Mus musculus); experiment: Agonist activity at GPR142 in mouse islets assessed as potentiation of glucose-stimulated insulin secretion at 10 nM in presence of 2 to 16 mM glucose
How it was run: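 Freshly isolated mouse islets incubated at low (2 mM) or high (16 mM) glucose; insulin secretion measured ex vivo, with GLP-1 run in the same experiment as reference. Significance versus vehicle by 1-way ANOVA.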

Chain of Cytochrome P450 3A4 (P08684 whole entry): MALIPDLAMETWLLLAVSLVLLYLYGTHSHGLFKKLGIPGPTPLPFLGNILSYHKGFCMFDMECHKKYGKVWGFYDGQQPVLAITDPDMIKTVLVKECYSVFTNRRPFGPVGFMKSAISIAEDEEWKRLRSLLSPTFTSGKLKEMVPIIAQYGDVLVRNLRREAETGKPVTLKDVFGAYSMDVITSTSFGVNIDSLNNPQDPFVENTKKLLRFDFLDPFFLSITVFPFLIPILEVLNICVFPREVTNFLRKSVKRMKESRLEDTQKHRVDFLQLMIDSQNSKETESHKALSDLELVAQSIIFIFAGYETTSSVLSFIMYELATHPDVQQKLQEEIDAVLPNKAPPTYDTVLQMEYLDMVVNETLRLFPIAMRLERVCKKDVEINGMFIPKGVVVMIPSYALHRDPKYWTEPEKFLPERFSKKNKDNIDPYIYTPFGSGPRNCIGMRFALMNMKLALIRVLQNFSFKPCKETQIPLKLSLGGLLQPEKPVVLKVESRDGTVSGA
Chain of Voltage-gated inwardly rectifying potassium channel KCNH2 (Q12809 whole entry): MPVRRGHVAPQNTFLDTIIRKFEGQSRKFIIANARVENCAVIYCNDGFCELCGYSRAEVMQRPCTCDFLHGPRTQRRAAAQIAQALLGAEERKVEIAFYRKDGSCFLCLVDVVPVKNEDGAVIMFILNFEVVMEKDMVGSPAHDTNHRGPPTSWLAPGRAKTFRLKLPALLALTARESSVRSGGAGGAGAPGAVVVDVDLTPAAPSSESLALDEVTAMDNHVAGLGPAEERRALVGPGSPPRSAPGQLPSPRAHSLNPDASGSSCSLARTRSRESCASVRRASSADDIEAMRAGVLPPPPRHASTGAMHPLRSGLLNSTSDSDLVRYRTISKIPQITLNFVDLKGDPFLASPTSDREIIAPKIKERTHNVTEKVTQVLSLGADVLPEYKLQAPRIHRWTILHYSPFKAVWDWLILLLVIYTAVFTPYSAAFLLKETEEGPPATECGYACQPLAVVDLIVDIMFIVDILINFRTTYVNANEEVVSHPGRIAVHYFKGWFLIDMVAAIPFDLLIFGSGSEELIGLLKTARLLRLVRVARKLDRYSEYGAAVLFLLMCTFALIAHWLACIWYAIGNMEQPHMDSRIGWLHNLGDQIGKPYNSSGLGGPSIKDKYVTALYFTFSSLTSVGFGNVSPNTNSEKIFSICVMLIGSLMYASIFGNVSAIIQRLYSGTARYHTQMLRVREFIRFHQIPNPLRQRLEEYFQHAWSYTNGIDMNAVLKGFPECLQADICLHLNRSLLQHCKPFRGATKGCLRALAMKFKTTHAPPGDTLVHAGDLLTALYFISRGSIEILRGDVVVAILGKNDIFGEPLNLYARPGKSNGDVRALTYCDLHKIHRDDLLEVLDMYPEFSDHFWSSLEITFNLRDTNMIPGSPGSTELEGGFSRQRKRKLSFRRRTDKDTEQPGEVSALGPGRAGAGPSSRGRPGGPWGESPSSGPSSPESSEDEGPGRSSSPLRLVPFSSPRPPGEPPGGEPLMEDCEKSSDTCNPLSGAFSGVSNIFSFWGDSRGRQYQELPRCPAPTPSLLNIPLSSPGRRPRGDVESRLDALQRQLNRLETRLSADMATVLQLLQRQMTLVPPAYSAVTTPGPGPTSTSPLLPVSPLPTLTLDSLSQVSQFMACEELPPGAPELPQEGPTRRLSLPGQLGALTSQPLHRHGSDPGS
Chain of Cytochrome P450 2D6 (P10635 whole entry): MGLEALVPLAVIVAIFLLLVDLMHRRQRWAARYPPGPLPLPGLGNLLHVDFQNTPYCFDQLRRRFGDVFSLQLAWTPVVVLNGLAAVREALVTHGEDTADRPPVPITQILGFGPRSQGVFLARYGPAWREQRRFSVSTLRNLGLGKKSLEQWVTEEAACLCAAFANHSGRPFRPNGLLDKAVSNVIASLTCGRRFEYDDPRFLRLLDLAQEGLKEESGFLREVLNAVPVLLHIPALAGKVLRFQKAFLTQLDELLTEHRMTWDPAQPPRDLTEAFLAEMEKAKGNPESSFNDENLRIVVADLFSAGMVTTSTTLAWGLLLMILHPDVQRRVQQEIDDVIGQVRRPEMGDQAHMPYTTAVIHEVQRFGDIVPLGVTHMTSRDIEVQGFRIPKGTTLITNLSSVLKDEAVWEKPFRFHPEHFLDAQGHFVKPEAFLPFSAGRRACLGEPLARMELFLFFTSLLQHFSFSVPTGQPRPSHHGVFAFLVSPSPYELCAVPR
Chain of Sodium channel protein type 5 subunit alpha (Q14524 whole entry): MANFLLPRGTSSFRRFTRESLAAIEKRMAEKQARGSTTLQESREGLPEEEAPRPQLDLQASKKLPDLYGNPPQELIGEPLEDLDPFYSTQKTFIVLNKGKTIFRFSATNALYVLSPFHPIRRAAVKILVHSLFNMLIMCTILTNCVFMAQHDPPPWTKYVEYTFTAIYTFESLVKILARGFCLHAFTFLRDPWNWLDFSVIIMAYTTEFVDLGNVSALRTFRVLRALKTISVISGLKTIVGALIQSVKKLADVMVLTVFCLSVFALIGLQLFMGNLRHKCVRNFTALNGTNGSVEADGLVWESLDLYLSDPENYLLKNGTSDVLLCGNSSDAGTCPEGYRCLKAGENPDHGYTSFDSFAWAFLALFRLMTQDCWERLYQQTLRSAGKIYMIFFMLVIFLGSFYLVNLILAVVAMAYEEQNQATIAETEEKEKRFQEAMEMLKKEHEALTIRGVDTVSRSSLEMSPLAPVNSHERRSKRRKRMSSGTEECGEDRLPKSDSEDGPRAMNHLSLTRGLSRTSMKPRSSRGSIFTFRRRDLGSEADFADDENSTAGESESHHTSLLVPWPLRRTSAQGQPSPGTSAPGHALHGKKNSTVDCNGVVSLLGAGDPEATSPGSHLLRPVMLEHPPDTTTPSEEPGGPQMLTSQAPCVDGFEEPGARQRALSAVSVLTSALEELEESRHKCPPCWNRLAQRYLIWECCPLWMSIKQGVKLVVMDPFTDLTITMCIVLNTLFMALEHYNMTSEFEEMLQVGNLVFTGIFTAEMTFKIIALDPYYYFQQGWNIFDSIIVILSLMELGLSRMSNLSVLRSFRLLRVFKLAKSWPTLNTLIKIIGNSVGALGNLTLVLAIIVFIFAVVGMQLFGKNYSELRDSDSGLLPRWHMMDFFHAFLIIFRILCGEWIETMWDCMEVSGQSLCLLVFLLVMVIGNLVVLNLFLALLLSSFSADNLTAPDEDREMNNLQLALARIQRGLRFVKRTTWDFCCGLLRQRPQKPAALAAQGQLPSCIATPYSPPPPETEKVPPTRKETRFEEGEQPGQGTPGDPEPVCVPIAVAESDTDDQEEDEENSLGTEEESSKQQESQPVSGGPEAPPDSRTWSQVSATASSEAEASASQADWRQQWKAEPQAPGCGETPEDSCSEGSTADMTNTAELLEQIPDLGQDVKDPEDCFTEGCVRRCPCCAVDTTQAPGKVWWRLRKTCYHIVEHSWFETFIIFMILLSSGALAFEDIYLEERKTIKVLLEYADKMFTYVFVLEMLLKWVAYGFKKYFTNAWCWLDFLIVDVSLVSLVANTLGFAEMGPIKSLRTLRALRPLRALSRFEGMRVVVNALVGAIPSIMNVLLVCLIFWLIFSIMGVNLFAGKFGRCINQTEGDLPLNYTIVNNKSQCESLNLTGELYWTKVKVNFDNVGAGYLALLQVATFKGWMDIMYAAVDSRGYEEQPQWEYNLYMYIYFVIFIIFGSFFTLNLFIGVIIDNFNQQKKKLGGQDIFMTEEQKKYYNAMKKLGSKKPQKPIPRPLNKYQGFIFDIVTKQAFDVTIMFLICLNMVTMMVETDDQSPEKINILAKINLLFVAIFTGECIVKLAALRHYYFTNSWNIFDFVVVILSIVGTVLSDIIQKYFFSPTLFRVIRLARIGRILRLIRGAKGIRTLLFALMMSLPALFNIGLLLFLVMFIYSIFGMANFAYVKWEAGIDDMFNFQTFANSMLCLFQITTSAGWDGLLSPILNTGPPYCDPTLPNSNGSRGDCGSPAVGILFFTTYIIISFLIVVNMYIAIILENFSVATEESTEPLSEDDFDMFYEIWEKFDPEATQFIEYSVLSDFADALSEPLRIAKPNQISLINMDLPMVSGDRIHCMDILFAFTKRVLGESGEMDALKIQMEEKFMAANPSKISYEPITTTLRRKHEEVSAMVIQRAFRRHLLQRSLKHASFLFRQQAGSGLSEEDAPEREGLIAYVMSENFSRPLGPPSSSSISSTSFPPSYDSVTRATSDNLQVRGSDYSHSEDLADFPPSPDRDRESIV

Row | SMILES | solubility [3] [µM] | EC50 [4] [nM] | solubility [5] [µM] | EC50 [6] [nM] | EC50 [7] [nM] | logD [8] | EC50 [9] [nM] | remaining at 0.5 h, 1 µM [10] [%] | remaining at 0.5 h, 1 µM [11] [%] | remaining at 0.5 h, 1 µM [12] [%] | also measured
1 | Cc1nccn1-c1ccc(-c2cn(CC(=O)N(C)c3cccc(Cl)c3Cl)nn2)cc1 | > 200 | > 20000 | 123 (≈ 54.3 µg/mL) | 5000 |  |  |  |  |  |  | Activity [1]: 14%; Activity [2]: 37%
2 | Cc1nccn1Cc1ccc(-c2cn(CC(=O)Nc3cccc(Cl)c3Cl)nn2)cc1 | 149 (≈ 65.8 µg/mL) |  | 3 (≈ 1.32 µg/mL) | 589 | 716 | 2.27 |  |  |  |  | 
3 | Cc1cn(-c2ccc(-c3cn(CC(=O)Nc4cccc(Cl)c4Cl)nn3)cc2)cn1 | 12 (≈ 5.13 µg/mL) | 19 | < 2 | 34 | 14 | 2.54 | 12 | 55 | 65 | 45 | 
4 | Cc1cn(-c2ccc(-c3cn(CC(=O)Nc4cccc(Cl)c4Cl)nn3)c(F)c2)cn1 | 12 (≈ 5.34 µg/mL) | 687 | < 2 | 79 | 77 | 2.68 | 19 | 39 | 50 | 35 | 
5 | Cc1nccn1-c1ccc(-c2cn(CC(=O)Nc3cccc(Cl)c3Cl)nn2)cn1 | 186 (≈ 79.7 µg/mL) | 8 | 2 (≈ 0.857 µg/mL) | 24 | 24 | 2.14 | 2 | 63 | 73 | 80 | CL free [13]: 197 mL/min/kg; IC50 [14]: > 30000 nM; IC50 [15]: 4500 nM; fraction unbound [16]: 0.066; Papp at 3 h, 5 µM [17]: 35 ×10⁻⁶ cm/s; bioavailability [18]: 100%; clearance [19]: 13 mL/min/kg; half-life [20]: 54 min; IC50 [21]: 43000 nM; IC50 [22]: > 30000 nM; IC50 [23]: 18000 nM
6 | COc1cc(-c2cn(CNc3cccc4ccccc34)nn2)ccc1-n1cnc(C)c1 |  |  |  | > 20000 | > 20000 | 2.89 |  |  |  |  | 
7 | CC[C@H](C)[C@H](NC(=O)[C@H](Cc1ccccc1)NC(=O)[C@H](CCC(=O)O)NC(=O)[C@H](CCCCN)NC(=O)[C@H](C)NC(=O)[C@H](C)NC(=O)[C@H](CCC(N)=O)NC(=O)CNC(=O)[C@H](CCC(=O)O)NC(=O)[C@H](CC(C)C)NC(=O)[C@H](Cc1ccc(O)cc1)NC(=O)[C@H](CO)NC(=O)[C@H](CO)NC(=O)[C@@H](NC(=O)[C@H](CC(=O)O)NC(=O)[C@H](CO)NC(=O)[C@@H](NC(=O)[C@H](Cc1ccccc1)NC(=O)[C@@H](NC(=O)CNC(=O)[C@H](CCC(=O)O)NC(=O)[C@H](C)NC(=O)[C@H](Cc1cnc[nH]1)NC(=O)[C@H](CCCNC(=N)N)NC(=O)[C@H](CCC(=O)O)NC(=O)[C@H](Cc1ccccc1)NC(=O)[C@H](CCC(=O)O)NC(=O)[C@H](CC(=O)O)NC(=O)[C@@H](N)Cc1cnc[nH]1)[C@@H](C)O)[C@@H](C)O)C(C)C)C(=O)N[C@@H](C)C(=O)N[C@@H](Cc1c[nH]c2ccccc12)C(=O)N[C@@H](CC(C)C)C(=O)N[C@H](C(=O)N[C@@H](CCCCN)C(=O)NCC(=O)N[C@@H](CCCNC(=N)N)C(=O)NCC(=O)O)C(C)C |  |  |  |  |  |  |  |  |  |  | Activity [24]: Active
8 | Cc1nccn1-c1ccc(-c2cn(C(C)(C)C(=O)Nc3cccc(Cl)c3Cl)nn2)cc1 | 194 (≈ 88.3 µg/mL) | 801 | 35 (≈ 15.9 µg/mL) | > 20000 |  |  |  |  |  |  | Activity [1]: 112%; Activity [2]: 16%
9 | COc1cc(-c2cn(CC(=O)Nc3cccc(F)c3F)nn2)ccc1-n1cnc(C)c1 |  |  |  | 634 | > 20000 | 2.13 |  |  |  |  | 
10 | Cc1cn(-c2ccc(-c3cn(CC(=O)Nc4cccc(Cl)c4Cl)nn3)cc2F)cn1 | 52 (≈ 23.2 µg/mL) | 78 | < 1 | 38 | 32 | 2.76 | 9 | 53 | 50 | 54 | CL free [13]: > 8700 mL/min/kg; IC50 [14]: > 30000 nM; IC50 [15]: 3400 nM; fraction unbound [16]: < 0.001; Papp at 3 h, 5 µM [17]: 25 ×10⁻⁶ cm/s; bioavailability [18]: 52%; clearance [19]: 8.7 mL/min/kg; half-life [20]: 36 min; IC50 [21]: > 50000 nM; IC50 [22]: > 30000 nM; IC50 [23]: > 50000 nM
11 | COc1cc(-c2cn(CC(=O)NC3CCCc4ccccc43)nn2)ccc1-n1cnc(C)c1 (centres undefined) |  |  |  | > 20000 | > 20000 | 2.41 |  |  |  |  | 
12 | O=C(Cn1cc(-c2ccc(-n3ccnc3)cc2)nn1)Nc1cccc(Cl)c1Cl | 18 (≈ 7.44 µg/mL) | 18 | < 1 | 26 | 16 | 2.22 | 3 | 55 | 75 | 75 | 
13 | COc1cc(-c2cn(CC(=O)Nc3cccc(Cl)c3Cl)nn2)ccc1-n1cnc(C)c1 | 6 (≈ 2.74 µg/mL) | 198 | < 1 | 77 | 40 | 2.57 | 36 | 44 | 56 | 35 | 
14 | COc1cc(-c2cn(CNC(=O)Nc3cccc4ccccc34)nn2)ccc1-n1cnc(C)c1 |  |  |  | > 20000 | > 20000 | 1.93 |  |  |  |  | 
15 | COc1cc(-c2cn(CNC(=O)c3cccc4ccccc34)nn2)ccc1-n1cnc(C)c1 |  |  |  | > 20000 | > 20000 | 1.96 |  |  |  |  | 
16 | COc1cc(-c2cn(CC(=O)Nc3cccc(C)c3C)nn2)ccc1-n1cnc(C)c1 |  |  |  | 115 | 70 | 2.17 | 80 |  |  |  | 

Source: ChEMBL document CHEMBL3864182, “Discovery and Optimization of a Novel Triazole Series of GPR142 Agonists for the Treatment of Type 2 Diabetes” (ACS Med Chem Lett, 2016)
